SMILES strings stand for the structures. Converted amounts (≈) assume the structure as drawn. Where only a bound is given, the exact number is not on record here.

For data set [1], the system named is Candida albicans. In words: Antimicrobial activity against Candida albicans SC5314 infected in ICR mouse assessed as mean survival days at 0.32 mg/kg, iv qd for 5 days starting 2 hrs post infection (reference value: 9.0 +/- 0.67 days). The data set is classed as functional.
The subject of data set [2] is Candida albicans. The data set is described as follows: Antimicrobial activity against Candida albicans SC5314 infected in ICR mouse assessed as mean survival days at 1 mg/kg, iv qd for 5 days starting 2 hrs post infection (reference value: 9.0 +/- 0.67 days). The data set is classed as functional.
For data set [3], the system named is Candida albicans. In words: Antimicrobial activity against Candida albicans SC5314 infected in ICR mouse assessed as mean survival days at 3.2 mg/kg, iv qd for 5 days starting 2 hrs post infection (reference value: 9.0 +/- 0.67 days). The data set is classed as functional.
Data set [4] relates to Candida albicans. The data set is described as follows: Antimicrobial activity against Candida albicans SC5314 infected in ICR mouse assessed as mean survival days at 10 mg/kg, iv qd for 5 days starting 2 hrs post infection (reference value: 9.0 +/- 0.67 days). In kind it is functional.
Data set [5] can be described thus: Cmax in Sprague-Dawley rat at 10 mg/kg, po. The data set is classed as ADME, organism-based. Set-up: dose 10 mg/kg, route oral. The following applies: in vivo. Summed up:
(§1)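 Male Sprague−Dawley rats (200−250 g), seven per group, dosed orally at 10 mg/kg or intravenously at 3 or 5 mg/kg in 5% DMSO + 5% Tween 80 in 90% saline. Serial retrobulbar blood samples were quantified by LC-MS. Parameters were derived from mean plasma concentrations by noncompartmental analysis. For the disulfate salt, values are based on the active free base measured.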

Data set [6] is described as follows: Tmax in Sprague-Dawley rat at 10 mg/kg, po. In kind it is ADME, organism-based. More on the design: dose 10 mg/kg, route oral. The note with it: in vivo. The essentials:
as §1

Data set [7] is described as follows: Half life in Sprague-Dawley rat at 10 mg/kg, po. In kind it is ADME, organism-based. Set-up: dose 10 mg/kg, route oral. The note with it: in vivo. The essentials:
as §1

A short description of data set [8]: AUC (0 to infinity) in Sprague-Dawley rat at 10 mg/kg, po. Set-up: time infinity, dose 10 mg/kg, route oral. The data set is classed as ADME, organism-based. The note with it: plasma. Summed up: as §1
Data set [9] is described as follows: Intrinsic clearance in Sprague-Dawley rat liver microsomes assessed per mg protein at 0.1 uM by LC/MS/MS analysis. In kind it is ADME. The following applies: read-out: […]. The essentials: (§2)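 Male Sprague−Dawley rat liver microsomes (0.33 mg/mL protein) in 0.1 M Tris-HCl pH 7.4 with 5 mM MgCl₂ and 1 mM NADPH. Compound at a final 0.1 μM (0.01% DMSO, 0.005% BSA), incubated at 37 °C. Samples taken at 0, 7, 17, 30 and 60 min were quenched in methanol, and parent compound was measured by LC/MS/MS. t1/2 and Clint were then calculated.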
In general terms: Liver microsomes are a subcellular fraction often used to study metabolism.

A short description of data set [10]: Oral bioavailability in Sprague-Dawley rat at 10 mg/kg. In kind it is ADME, organism-based. The note with it: in vivo. Summed up: as §1
Data set [11] is described as follows: Elimination half life in Sprague-Dawley rat liver microsomes at 0.1 uM by LC/MS/MS analysis. The data set is classed as ADME. The following applies: read-out: beta t1/2. Summed up:
as §2

For data set [12], the system named is Hepatocyte. The data set is described as follows: Cytotoxicity against rat hepatocytes assessed as reduction in survival rate at 5 to 40 uM after 48 hrs by SRB assay. The data set is classed as cell-based.
Data set [13] in a line: Half life in Sprague-Dawley rat at 5 mg/kg, iv. More on the design: dose 5 mg/kg, route intravenous. In kind it is ADME, organism-based. The following applies: in vivo. The essentials:
as §1

Data set [14] can be described thus: AUC (0 to infinity) in Sprague-Dawley rat at 5 mg/kg, iv. The data set is classed as ADME, organism-based. Set-up: dose 5 mg/kg, route intravenous, time infinity. The following applies: plasma. The essentials:
as §1

The nature of data set [15]: Clearance in Sprague-Dawley rat at 5 mg/kg, iv. The following applies: in vivo. More on the design: dose 5 mg/kg, route intravenous. The data set is classed as ADME, organism-based. Summed up:
as §1

Data set [16] has as its target Voltage-gated inwardly rectifying potassium channel KCNH2 (Homo sapiens, UniProt Q12809). The data set is described as follows: Inhibition of human ERG expressed in CHO cells by whole-cell patch clamp assay. In kind it is cell-based.
Data set [17] has as its system Candida albicans. The data set is described as follows: Antimicrobial activity against Candida albicans SC5314 after 24 hrs by serial dilution method. In kind it is functional. The following applies: SC5314, 24 h. Summed up: (§3)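 Broth serial dilution MIC in 96-well plates following NCCLS/CLSI methods. Compounds were dissolved in DMSO and serially diluted in growth medium, with incubation at 35 °C. […] C. parapsilosis 22019 served as the quality-control strain in each assay.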

In data set [18] the test system is Candida albicans. In words: Antimicrobial activity against Candida albicans Y0109 after 24 hrs by serial dilution method. The data set is classed as functional. The following applies: Y0109, 24 h. Summed up: as §3
The subject of data set [19] is Candida parapsilosis. The data set is described as follows: Antimicrobial activity against Candida parapsilosis 22019 after 24 hrs by serial dilution method. The data set is classed as functional. The following applies: Lodderomyces parapsilosis, 22019, 24 h. Summed up:
as §3

Data set [20] deals with Cryptococcus neoformans. In words: Antimicrobial activity against Cryptococcus neoformans 32609 after 72 hrs by serial dilution method. The data set is classed as functional. The following applies: Cryptococcus neoformans, 32609, 72 h. The essentials:
as §3

Data set [21] has as its system Nakaseomyces glabratus. In words: Antimicrobial activity against Candida glabrata 537 after 24 hrs by serial dilution method. In kind it is functional. The note with it: Nakaseomyces glabratus, 537, 24 h. Summed up: as §3
The test system of data set [22] is Aspergillus fumigatus. In words: Antimicrobial activity against Aspergillus fumigatus 7544 after 48 hrs by serial dilution method. In kind it is functional. The note with it: Aspergillus fumigatus, 7544, 48 h. Summed up:
as §3

The test system of data set [23] is Candida albicans. The data set is described as follows: Antimicrobial activity against fluconazole-resistant Candida albicans 100 after 24 hrs by serial dilution method. The note with it: Candida albicans, 100, 24 h. In kind it is functional. The essentials: (§4)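 Broth serial-dilution MIC in 96-well plates following NCCLS guidance. Compounds were dissolved in DMSO and serially diluted in growth medium. Clinical isolates came from a hospital collection. […] C. parapsilosis ATCC 22019 served as the quality-control strain in each assay.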

Data set [24] concerns Candida albicans. In words: Antimicrobial activity against fluconazole-resistant Candida albicans 103 after 24 hrs by serial dilution method. The note with it: Candida albicans, 103, 24 h. In kind it is functional. The essentials:
as §4

Data set [25] deals with Candida albicans. The data set is described as follows: Antimicrobial activity against fluconazole-resistant Candida albicans J18 after 24 hrs by serial dilution method. The data set is classed as functional. The note with it: J18, 24 h. Summed up: as §4
Data set [26] has as its system Candida albicans. The data set is described as follows: Antimicrobial activity against fluconazole-resistant Candida albicans J28 after 24 hrs by serial dilution method. The data set is classed as functional. The note with it: J28, 24 h. The essentials: as §4
In data set [27] the test system is Candida albicans. The data set is described as follows: Antimicrobial activity against fluconazole-resistant Candida albicans J38 after 24 hrs by serial dilution method. The note with it: J38, 24 h. The data set is classed as functional. The essentials:
as §4

Data set [28] relates to Candida albicans. In words: Antimicrobial activity against Candida albicans SC5314 infected in ICR mouse assessed as mean survival days at 0.5 mg/kg, po qd for 5 days starting 2 hrs post infection (reference value: 9.0 +/- 0.67 days). In kind it is functional. Summed up:
(§5)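 Reference arm of the systemic C. albicans SC5314 model: female ICR mice (18−22 g, n = 10) were infected iv with 0.2 mL of 5 × 10⁶ CFU/mL. Fluconazole was given orally in distilled water, qd for 5 days from 2 h post-infection. Mean survival days were scored over 30 days.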

Data set [29] deals with Candida albicans. In words: Antimicrobial activity against Candida albicans SC5314 infected in ICR mouse assessed as mean survival days at 0.5 mg/kg, po qd for 5 days starting 2 hrs post infection (reference value: 5.2 +/- 2.35 days starting 2 hrs post infection). In kind it is functional. Summed up:
as §5

For data set [30], the system named is Candida albicans. The data set is described as follows: Antimicrobial activity against fluconazole-resistant Candida albicans 103 infected in ICR mouse assessed as mean survival days at 0.5 mg/kg, po qd for 5 days starting 2 hrs post infection (reference value: 1.5 +/- 0.53 days). In kind it is functional.

Chain of Voltage-gated inwardly rectifying potassium channel KCNH2 (Q12809 whole entry): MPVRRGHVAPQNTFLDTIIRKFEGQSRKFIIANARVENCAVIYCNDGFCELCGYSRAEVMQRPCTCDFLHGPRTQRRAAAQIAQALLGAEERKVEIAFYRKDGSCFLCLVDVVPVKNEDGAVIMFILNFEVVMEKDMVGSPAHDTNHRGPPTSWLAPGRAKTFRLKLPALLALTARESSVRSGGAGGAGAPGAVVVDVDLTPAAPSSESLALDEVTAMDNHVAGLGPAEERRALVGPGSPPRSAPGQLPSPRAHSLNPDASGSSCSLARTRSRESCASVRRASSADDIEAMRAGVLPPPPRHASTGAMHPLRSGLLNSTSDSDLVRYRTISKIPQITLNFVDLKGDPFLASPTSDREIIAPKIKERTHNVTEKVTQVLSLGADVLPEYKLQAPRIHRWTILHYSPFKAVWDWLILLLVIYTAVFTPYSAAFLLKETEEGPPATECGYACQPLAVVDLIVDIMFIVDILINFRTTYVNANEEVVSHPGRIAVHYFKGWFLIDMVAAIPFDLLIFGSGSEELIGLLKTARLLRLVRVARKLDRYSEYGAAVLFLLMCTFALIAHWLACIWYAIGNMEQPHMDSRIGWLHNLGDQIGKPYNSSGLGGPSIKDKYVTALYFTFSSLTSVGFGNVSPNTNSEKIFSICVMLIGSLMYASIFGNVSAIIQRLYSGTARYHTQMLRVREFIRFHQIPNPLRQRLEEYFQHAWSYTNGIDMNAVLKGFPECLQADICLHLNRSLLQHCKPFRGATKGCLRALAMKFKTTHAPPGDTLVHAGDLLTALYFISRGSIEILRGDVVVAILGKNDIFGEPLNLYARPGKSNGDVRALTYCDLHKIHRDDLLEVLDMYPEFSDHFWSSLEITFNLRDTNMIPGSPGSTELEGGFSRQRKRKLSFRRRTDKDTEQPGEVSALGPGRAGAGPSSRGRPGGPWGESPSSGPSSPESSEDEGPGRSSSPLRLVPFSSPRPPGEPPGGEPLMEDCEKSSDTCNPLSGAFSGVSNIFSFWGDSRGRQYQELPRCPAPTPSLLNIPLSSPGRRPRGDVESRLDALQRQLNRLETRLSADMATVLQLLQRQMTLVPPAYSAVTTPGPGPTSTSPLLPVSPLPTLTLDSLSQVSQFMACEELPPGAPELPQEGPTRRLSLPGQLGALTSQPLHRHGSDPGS

Broadly, the Cmax is the maximum level reached in the sampled fluid or tissue. Broadly, the Tmax is the time from dosing to the highest level. By AUC(0-inf) is commonly meant the area under the concentration-time curve extrapolated to infinity. A higher AUC(0-inf) goes with high exposure. A word on the bioavailability: it is the share of a dose that reaches the circulation, judged against a reference dose that is usually intravenous. Read a high bioavailability as good availability. In general, clearance refers to the volume of plasma or blood freed of the substance per unit of time. In the case of `C[C@@H](N1CCc2nc(-c3cncnc3)sc2C1)[C@](O)(Cn1cncn1)c1ccc(F)cc1F.O.O=S(=O)(O)O`, the Survival in [1] is 8.8 days; in data set [2], 7.8 days; in data set [3] it was 9.8 days; in data set [4], 11.1 days. Further, the highest concentration (Cmax) in [5] amounted to 164 ng/mL. The Tmax in data set [6] turned out to be 15 min. Besides, the results for the half-life in data set [7] and in data set [13] were 27.6 min and 25.2 min, respectively. In addition, the AUC(0-inf) turned out to be 141 ng·h/mL in [8] and 1190 ng·h/mL in data set [14]. The microsomal CLint at 0.1 µM in data set [9] was determined as 65 µL/min/mg. In addition, the bioavailability in data set [10] came to 5.8%. The half-life at 0.1 µM in data set [11] was determined as 32.4 min. Moreover, the Activity entry in data set [12] is “Non-toxic”. In [15], this compound had a clearance of 72.5 mL/min/kg.

For orientation: IC50 means the concentration that gives 50% inhibition. Consider `CCC(C)n1ncn(-c2ccc(N3CCN(c4ccc(OCC5COC(Cn6cncn6)(c6ccc(Cl)cc6Cl)O5)cc4)CC3)cc2)c1=O` (racemic) [ITRACONAZOLE], for which, in [16], the IC50 was > 40 µM.

Broadly, the MIC is the lowest concentration found to suppress growth. A low value points to a more susceptible organism. For the compound `OC(Cn1cncn1)(Cn1cncn1)c1ccc(F)cc1F` [FLUCONAZOLE], the MIC was 0.5 µg/mL (≈ 1.63 µM) in data set [17]; 0.5 µg/mL (≈ 1.63 µM) in [18]; 1 µg/mL (≈ 3.27 µM) in [19]; 0.5 µg/mL (≈ 1.63 µM) in data set [20]; 0.25 µg/mL (≈ 0.816 µM) in [21]; > 64 µg/mL in data set [22]. The minimum inhibitory concentration (MIC) is 512 µg/mL (≈ 1670 µM) in [23]; > 1020 µg/mL in [24]; > 1020 µg/mL in data set [25]; > 4 µg/mL in data set [26]; > 4 µg/mL in data set [27]. The values for the Survival in data set [28], in [29] and in [30] were 13.1 days, 11.7 days and 2.3 days, respectively.

These data come from ChEMBL document CHEMBL3259614, “Design, synthesis, and structure-activity relationship studies of novel fused heterocycles-linked triazoles with good activity and water solubility” (J Med Chem, 2014).
